Assay results pooled from the literature.
Compare with care: the assays were run in different laboratories.
Target: Ephrin type-B receptor 2 (EPHB2, Homo sapiens, UniProt P29323)
One construct used (P29323 19-1055): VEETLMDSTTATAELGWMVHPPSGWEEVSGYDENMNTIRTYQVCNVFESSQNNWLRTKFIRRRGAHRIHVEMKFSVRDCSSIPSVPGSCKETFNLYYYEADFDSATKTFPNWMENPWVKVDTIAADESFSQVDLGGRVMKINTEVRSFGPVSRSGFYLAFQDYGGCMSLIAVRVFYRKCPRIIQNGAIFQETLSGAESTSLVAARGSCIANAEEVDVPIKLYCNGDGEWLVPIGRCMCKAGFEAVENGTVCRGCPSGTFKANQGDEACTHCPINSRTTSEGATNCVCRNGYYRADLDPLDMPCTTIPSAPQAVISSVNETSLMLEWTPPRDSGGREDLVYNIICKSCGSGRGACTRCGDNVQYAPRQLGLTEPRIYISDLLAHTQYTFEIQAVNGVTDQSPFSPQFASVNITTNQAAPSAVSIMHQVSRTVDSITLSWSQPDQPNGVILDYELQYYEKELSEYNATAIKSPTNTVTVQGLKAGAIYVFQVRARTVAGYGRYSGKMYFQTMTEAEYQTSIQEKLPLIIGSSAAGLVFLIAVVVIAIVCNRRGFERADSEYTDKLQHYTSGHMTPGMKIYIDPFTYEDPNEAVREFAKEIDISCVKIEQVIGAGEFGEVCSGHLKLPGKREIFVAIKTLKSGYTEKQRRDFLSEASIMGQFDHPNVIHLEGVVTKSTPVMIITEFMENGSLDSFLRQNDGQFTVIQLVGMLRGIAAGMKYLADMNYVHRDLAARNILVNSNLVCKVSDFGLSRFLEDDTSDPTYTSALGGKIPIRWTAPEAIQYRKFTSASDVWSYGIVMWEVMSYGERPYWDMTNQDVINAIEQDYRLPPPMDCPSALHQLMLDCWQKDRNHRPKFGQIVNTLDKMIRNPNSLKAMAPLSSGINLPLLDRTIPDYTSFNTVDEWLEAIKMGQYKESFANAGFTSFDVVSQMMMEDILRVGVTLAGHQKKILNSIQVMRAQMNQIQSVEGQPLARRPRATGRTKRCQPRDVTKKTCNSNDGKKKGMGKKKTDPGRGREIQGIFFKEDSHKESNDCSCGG

Structure (SMILES)	test	conditions	quantity	value
CNC(=O)c1cc(Oc2ccc(NC(=O)Nc3ccc(Cl)c(C(F)(F)F)c3)cc2)ccn1	enzyme activity, inhibitor	10 µM	inhibition	95%
CC/C(=N\NC(=O)NCc1cccc(O)c1)c1ccc(O)c(C)c1O	enzyme activity, inhibitor	0.1 µM	inhibition	1.5%
FC(F)c1nc2ccccc2n1-c1nc(N2CCOCC2)nc(N2CCOCC2)n1	enzyme activity, inhibitor	10 µM	remaining activity	106%
O=C(Nc1ccc(Oc2ccc(F)cc2)cc1)N1CCc2ncccc2[C@H]1c1ccc(F)cc1	cell-free assay, competition with immobilised ligand	1 µM	remaining binding	91%
CN(C)C1CCN(CC#Cc2nn(C3CCCC3)c3nc(NCc4ccccc4)ncc23)C1 (centres unmarked)	enzyme activity, inhibitor, FRET	0.1 µM	inhibition	3%
Nc1ncnc2occ(-c3ccc(NC(=O)Nc4cc(C(F)(F)F)ccc4F)cc3)c12	cell-free assay	20 µM	remaining signal	0%
C#Cc1cccc(Nc2ncnc3cc(OCCOC)c(OCCOC)cc23)c1	cell-free assay	0.5 µM	remaining signal	95.1%
CC(=O)c1c(NS(C)(=O)=O)c2cc(-c3ccc(Cl)cc3)c(-c3ccc(Cl)cc3Cl)nc2n(C)c1=O	cell-free assay, competition with immobilised ligand	1 µM	remaining binding	100%
COc1cc2ncnc(Nc3ccc(Oc4ccccc4)c(C)c3C)c2cc1OC	enzyme activity, inhibitor	1 µM	inhibition	6%
c1ccc(CNc2nc(N3CCOc4ccccc43)nc3c2CCCC3)cc1	target engagement in cells, inhibitor, chemoproteomics	20 mM	inhibition	2.6%
O=C(NCc1ncc(C(F)(F)F)cc1Cl)c1ccc2c(c1)C1(CCS(=O)(=O)CC1)[C@H](C1CC1)N2S(=O)(=O)c1ccc(F)cc1	cell-free assay, competition with immobilised ligand	1 µM	remaining binding	100%
COc1cc(/C=C/C(=O)CC(=O)/C=C/c2ccc(O)c(OC)c2)ccc1O	enzyme activity, inhibitor	1 µM	activity vs control	111%
COc1ccc(COc2ccc(Cc3cnc(N)nc3N)cc2OC)cc1	cell-free assay	0.5 µM	remaining signal	87.4%
COc1cc(Cl)c(C(=O)N[C@@H](CN[C@H]2CC[C@@H](N)CC2)Cc2ccc(C#N)cc2)cc1-c1ccc(CN[C@H](C)c2ccc(C)cc2)o1	enzyme activity, inhibitor	1 µM	remaining activity	123%
CC(C)CC(=O)N1CCc2nc(-c3ccc(Br)cc3)nc(N(C)Cc3ccccc3)c2C1	cell-free assay, competition with immobilised ligand	0.1 µM	remaining binding	80%
O=C(Nc1cnn(-c2csc(C(=O)NC3COC3)c2)c1)Nc1ccccc1Cl	enzyme activity, inhibitor	5 µM	remaining activity	101%
Cc1ccc(NC(=O)c2ccc(CN3CCN(C)CC3)cc2)cc1Nc1nc(-c2cccnc2)cs1	cell-free assay	0.5 µM	remaining signal	95.3%
CN(C)c1ncnc(-c2ccc3nc(Nc4cc(CN5CCN(C(=O)CC(F)(F)F)CC5)ccn4)[nH]c3c2)c1Cl	cell-free assay, competition with immobilised ligand	1 µM	remaining binding	100%
CCN(CC)CCNC(=O)c1c(C)[nH]c(/C=C2\C(=O)Nc3ccc(F)cc32)c1C	enzyme activity, inhibitor	10 µM	inhibition	90%
CCOc1cc(-c2nncn2C)ccc1Nc1ncc2cc(C)nc(NCC(C)(C)C)c2n1	enzyme activity, inhibitor, FRET	1 µM	inhibition	< 15%
